Laboratory results from ChEMBL document CHEMBL1148860, “A non-toxic Hsp90 inhibitor protects neurons from Abeta-induced toxicity” (Bioorg Med Chem Lett, 2007).
Calls of active or inactive are those of the source. The rule behind the calls is not given here.

Legend:
MCF7 [1] = test: Antiproliferative activity against MCF7 cells; type: functional, cell-based; conditions: Homo sapiens
How it was run: (§1)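 MCF-7 and SkBr3 cells incubated with compound over a range of concentrations up to 100 µM. Viable cells quantitated by MTS/PMS assay. Triplicate wells per experiment, three independent experiments; IC50 from dose–response, values as means ± SE.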

SK-BR-3 [2] = test: Antiproliferative activity against SKBR3 cells; type: functional, cell-based; conditions: Homo sapiens; how it was run: as §1
[3] = Cytotoxicity against rat neuronal cells at 10 uM after 24 hrs; type: cell-based; conditions: neuron
How it was run: (§2)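 Neuronal cultures given compound alone (10 µM) or DMSO vehicle. Viability read at 24 h and after 72 h. Percentage surviving neurons taken from three separate experiments, mean ± SE.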

SK-BR-3 [4] = test: Antiproliferative activity against SKBR3 cells upto 100 uM; type: functional, cell-based; conditions: Homo sapiens; how it was run: as §1
MCF7 [5] = test: Antiproliferative activity against MCF7 cells upto 100 uM; type: functional, cell-based; conditions: Homo sapiens; how it was run: as §1
LNCaP [6] = test: Induction of Hsp90 protein in LNCap cells expressing mutated androgen receptor at 10 nM; type: functional, cell-based; conditions: Homo sapiens
How it was run: (§3)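 LNCaP prostate cancer cells, which carry a mutated androgen receptor, exposed to compound from 10 nM upward. Hsp90 induction and loss of client proteins AR and AKT assessed.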

Cortical neurone [7] = test: Inhibition of beta-amyloid (1-42)-induced toxicity in embryonic rat brain primary cortical neurons after 48 hrs; type: functional, tissue-based
How it was run: (§4)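 Primary cortical neurons pretreated with compound at a series of concentrations, then challenged with Aβ25–35 (10 µM), or Aβ1–42 in fewer cultures. Neurons labelled with calcein-AM (live) and propidium iodide (dead) and counted in several fields by fluorescence microscopy. EC50 taken from percentage survival.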

[8] = Cytotoxicity against rat neuronal cells at 10 uM after 72 hrs; type: cell-based; conditions: neuron; how it was run: as §2
Cerebral cortex neuron [9] = test: Increase in Hsp70 level in rat primary cortical neurons at 1 nM after 48 hrs relative to control; type: functional, cell-based
How it was run: (§5)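 Primary cortical neurons incubated 48 h with compound, concentrations from 1 nM to 10 µM. Hsp70 levels measured against DMSO controls.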

BMEC = test: Permeability across BMECs; type: ADME, cell-based, Bos taurus; conditions: cattle, TDE = time-dependent effect
How it was run: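 Primary bovine BMEC monolayers mounted in a side-by-side diffusion chamber. Compound in the receiving chamber sampled over time, up to 90 min.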

LNCaP [10] = test: Degradation of Hsp90 client protein androgen receptor in LNCap cells upto 1 uM; type: functional, cell-based; conditions: Homo sapiens; how it was run: as §3
Cerebral cortex neuron [11] = test: Increase in Hsp70 level in rat primary cortical neurons at 0.2 uM after 48 hrs; type: functional, cell-based; how it was run: as §5
Cortical neurone [12] = test: Inhibition of beta-amyloid (25-35)-induced toxicity in embryonic rat brain primary cortical neurons after 48 hrs; type: functional, tissue-based; how it was run: as §4
LNCaP [13] = test: Degradation of Hsp90 client protein AKT in LNCap cells upto 1 uM; type: functional, cell-based; conditions: Homo sapiens; how it was run: as §3

| Activity (BMEC) | Structure (SMILES) | Activity (MCF7 [1]) | Activity (SK-BR-3 [2]) | Activity [3] | Activity (SK-BR-3 [4]) | Activity (MCF7 [5]) | Activity (LNCaP [6]) | Activity (Cortical neurone [7]) | Activity [8] | Activity (Cerebral cortex neuron [9]) | Activity (LNCaP [10]) | Activity (Cerebral cortex neuron [11]) | Activity (Cortical neurone [12]) | Activity (LNCaP [13]) |
| --- | --- | --- | --- | --- | --- | --- | --- | --- | --- | --- | --- | --- | --- | --- |
|  | COC1=C2C[C@@H](C)C[C@H](OC)[C@H](O)[C@@H](C)/C=C(\C)[C@H](OC(N)=O)[C@@H](OC)/C=C\C=C(/C)C(=O)NC(=CC1=O)C2=O [GELDANAMYCIN] | Dose-dependent effect | Dose-dependent effect | Active |  |  |  |  |  |  |  |  |  |  |
| tde | CO[C@H]1[C@H](O)[C@@H](O)[C@H](Oc2ccc3cc(NC(C)=O)c(=O)oc3c2)OC1(C)C |  |  |  | inactive | inactive | Active | Active | Not Active | Active | inactive | Active | Active | inactive |
